Measurements pooled from the literature.
Each line is one published result; the experiments were not run side by side.
KCNH2: Voltage-gated inwardly rectifying potassium channel KCNH2 (KCNH2, Homo sapiens, UniProt Q12809)

| Compound | target or system | assay | test system | setting | quantity | value |
| --- | --- | --- | --- | --- | --- | --- |
| COc1ccc2c(c1)CN(C(=O)CCN1CCC(Cc3ccccc3)CC1)CC[S@@+]2[O-] |  |  | male human, plasma | intravenous, 0.01 mg/kg, healthy volunteers | Tmax | 0 h |
| COc1nc(-c2cccc(-c3ccccc3)c2C)ccc1CNCCNC(=O)CCCCCCCCCCC(=O)N1CCN(CCNC(=O)c2cc3c(=O)n4cccc(C)c4nc3n(CCc3cccs3)c2=N)CC1 |  |  | male Sprague-Dawley rat, plasma | oral, 40 mg/kg | MRT(0-inf) | 13.6 h |
| CC(C)n1cc(C#N)c2cc(-n3cc(C(=O)O)cn3)ccc21 |  |  | human, plasma | oral, 300 mg, single dose, fasted, healthy volunteers | Tmax | 4.01 h |
| O=C(COc1ccc(Cl)cc1)NC12CC(c3nnc([C@H]4C[C@@H](OC(F)(F)F)C4)o3)(C1)C2 |  |  | human, plasma | oral, 100 mg, single dose, fasted, healthy volunteers | Tmax | 24 h |
| CCOC(=O)C1=C(CN2CCC[C@@H]2C(=O)Nc2ccc(B(O)O)cc2)NC(c2nccs2)=N[C@H]1c1ccc(F)cc1Br | KCNH2 | ion current, inhibitor, patch clamp | HEK293 | 3 µM, pH 7.4 | inhibition | 31.8% |
| CC(=O)N1CCC(C(=O)N2CCN3C(=O)c4cc(-c5ccccc5)ccc4NC(=O)C3C2)CC1 (stereo not shown) | KCNH2 | ion current, inhibitor, patch clamp | HEK293 | 0.1 µM | inhibition | 2.6% |
| C[C@H]1Oc2cc(cnc2N)-c2c(nn(C)c2C#N)CN(C)C(=O)c2ccc(F)cc21 |  |  | male Sprague-Dawley rat, plasma | oral, 50 mg/kg, single dose | MRT(0-t) | 11.9 h |
| COc1cccc(OC)c1-c1cc(C(=O)NC2(C(=O)O)C3CC4CC(C3)CC2C4)nn1-c1ccc(C(=O)N(C)CCCN(C)CCCN(C)C(=O)CN2CCN(CC(=O)[O-])CCN(CC(=O)[O-])CCN(CC(=O)[O-])CC2)cc1C(C)C.[177Lu+3] (stereo not shown) | HT-29 |  | pancreas | 7 days, tumour-bearing | tracer uptake | 0.28 %ID/g |
| N[C@H]1C(O)O[C@H](CO)[C@@H](O)[C@@H]1O (stereo partly shown) | Caco-2 | cell growth or viability, CCK-8 |  | 10 mM | viability | 102% |
| CN1C[C@H](COc2nccc3c(NCc4ccco4)cc(Cl)nc23)OC1=O | KCNH2 | ion current, inhibitor | HEK293 | 10 µM | inhibition | 21.4% |
